# Values joined by “and” are separate entries in the source; they are usually repeats but may differ in a detail not shown here. Equal entries are not always repeated. Active and inactive are the calls of the source. The rule behind the calls is not given here.
# How the values were obtained:
# [1] = molecular target: NAD-dependent protein deacetylase sirtuin-3, mitochondrial (Homo sapiens) (UniProt Q9NTG7); experiment: Inhibition of SIRT3 (unknown origin) at 5 uM
# [2] = molecular target: NAD-dependent protein deacetylase sirtuin-1 (Homo sapiens) (UniProt Q96EB6); experiment: Inhibition of SIRT1 (unknown origin) at 5 uM
# [3] = molecular target: Polyamine deacetylase HDAC10 (Homo sapiens, UniProt Q969S8); experiment: Inhibition of recombinant N-terminal FLAG-tagged human HDAC10 (2 to 631 residues) expressed in baculovirus expression system using fluorogenic substrate by fluorescence assay
# Method in brief: (§1)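 Outsourced HDAC isozyme panel run under proprietary protocols. Each compound was tested at 10 μM and 5 μM, using HDAC substrate 3 at 10 μM, with fluorescence read-out. […] IC50 range was bracketed from % inhibition at the two concentrations.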
# Histone deacetylase 5 = Histone deacetylase 5 (Homo sapiens, UniProt Q9UQL6); experiment: Inhibition of recombinant C-terminal His-tagged human HDAC5 catalytic domain (656 to 1122 residues) expressed in baculovirus expression system using fluorogenic substrate by fluorescence assay
# Method in brief: (§2)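 Outsourced HDAC isozyme panel run under proprietary protocols. Each compound was tested at 10 μM and 5 μM, using Class 2a HDAC substrate at 2 μM, with fluorescence read-out. […] IC50 range was bracketed from % inhibition at the two concentrations.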
# [4] = molecular target: NAD-dependent protein deacetylase sirtuin-1 (Homo sapiens) (UniProt Q96EB6); experiment: Inhibition of SIRT1 (unknown origin) at 10 uM
# [5] = molecular target: NAD-dependent protein deacetylase sirtuin-2 (Homo sapiens) (UniProt Q8IXJ6); experiment: Inhibition of SIRT2 (unknown origin) at 5 uM
# [6] = molecular target: T1, DNMT3A2/3L complex (Homo sapiens) (UniProt Q9Y6K1+Q9UJW3); experiment: Inhibition of DNMT3A/3L (unknown origin) at 5 uM; format: protein-complex assay
# Histone deacetylase 2 [7] = molecular target: T2, Histone deacetylase 2 (Homo sapiens, UniProt Q92769); experiment: Inhibition of full length recombinant human HDAC2 expressed in baculovirus expression system using fluorogenic peptide RHKK(Ac) as substrate by fluorescence assay
# [8] = molecular target: DNA (cytosine-5)-methyltransferase 1 (Homo sapiens) (UniProt P26358); experiment: Inhibition of DNMT1 (unknown origin) at 5 uM
# [9] = Antiproliferative activity against human PBMC assessed as reduction in cell viability after 70 hrs by Quanti-blue assay; format: cell-based
# Method in brief: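 QB fluorescence viability assay; hPBMCs purified by density centrifugation from purchased human blood, stored frozen, resuspended in RPMI-1640 with 10% heat-inactivated FBS, HEPES, pyruvate, non-essential amino acids and BME; seeded at 10^6 cells/mL. Compounds at 50 μM, 70 h plus 2 h with detection reagent; λex 530/λem 590 nm. Three independent repeats.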
# MDA-MB-231 = experiment: Antiproliferative activity against human MDA-MB-231 cells assessed as reduction in cell viability after 72 hrs by MTS-PMS assay; format: functional; conditions: MDA-MB-231, 72 h
# Method in brief: (§3)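 MTS-PMS viability test. Cells were seeded at 3,000/well and left 24 h at 37 °C, 5% CO2, then exposed to compound for 72 h. Screening was at 50 μM for HCT116 and MCF-7 and […], with final DMSO ≤1%. MTS:PMS was mixed 20:1, added for 3 h, and absorbance read at 490 nm. At least two independent runs were done, each in triplicate.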
# Histone deacetylase 8 = Histone deacetylase 8 (Homo sapiens, UniProt Q9BY41); experiment: Inhibition of recombinant full length C-terminal His-tagged human HDAC8 expressed in baculovirus expression system using fluorogenic substrate by fluorescence assay; method in brief: as §2
# Histone deacetylase 7 = Histone deacetylase 7 (Homo sapiens, UniProt Q8WUI4); experiment: Inhibition of recombinant N-terminal GST-tagged human HDAC7 (518 to end residues) expressed in baculovirus expression system using fluorogenic substrate by fluorescence assay; method in brief: as §2
# Histone deacetylase 11 = Histone deacetylase 11 (Homo sapiens, UniProt Q96DB2); experiment: Inhibition of full length recombinant human HDAC11 expressed in baculovirus expression system using fluorogenic substrate by fluorescence assay; method in brief: as §2
# [10] = molecular target: T3, DNMT3B-DNMT3L complex (Homo sapiens) (UniProt Q9UBC3+Q9UJW3); experiment: Inhibition of DNMT3B/3L (unknown origin) at 5 uM; format: protein-complex assay
# [11] = molecular target: NAD-dependent protein deacetylase sirtuin-2 (Homo sapiens) (UniProt Q8IXJ6); experiment: Inhibition of SIRT2 (unknown origin) at 10 uM
# [12] = molecular target: NAD-dependent protein deacylase sirtuin-5, mitochondrial (Homo sapiens) (UniProt Q9NXA8); experiment: Inhibition of SIRT5 (unknown origin) at 5 to 10 uM
# Histone deacetylase 1 = Histone deacetylase 1 (Homo sapiens, UniProt Q13547); experiment: Inhibition of recombinant full length C-terminal FLAG-tagged/C-terminal His-tagged human HDAC1 using fluorogenic substrate by fluorescence assay; method in brief: as §1
# Histone deacetylase 4 = Histone deacetylase 4 (Homo sapiens, UniProt P56524); experiment: Inhibition of recombinant C-terminal His-tagged/N-terminal GST-tagged human HDAC4 (627 to 1084 residues) expressed in baculovirus expression system using fluorogenic substrate by fluorescence assay; method in brief: as §2
# [13] = molecular target: Histone deacetylase 3/Nuclear receptor corepressor 2 (HDAC3/NCoR2) (Homo sapiens, UniProt O15379); experiment: Inhibition of recombinant full length C-terminal His-tagged human HDAC3/GST-tagged human Ncor2 (395 to 489 residues) expressed in baculovirus expression system using fluorogenic substrate by fluorescence assay; method in brief: as §1
# [14] = molecular target: DNA (cytosine-5)-methyltransferase 1 (Homo sapiens) (UniProt P26358); experiment: Inhibition of DNMT1 (unknown origin) at 10 uM
# Histone deacetylase 9 = Histone deacetylase 9 (Homo sapiens, UniProt Q9UKV0); experiment: Inhibition of recombinant C-terminal His-tagged human HDAC9 (604 to 1066 residues) expressed in baculovirus expression system using fluorogenic substrate by fluorescence assay; method in brief: as §2
# [15] = Immunomodulatory activity in human TALL-104 cells assessed as effect on degranulation by measuring augmentation of CD3-stimulated anti-LAMP fluorescence at 100 uM preincubated for 30 mins followed by anti-LAMP addition and incubated for 50 mins in the dark by flow cytometric analysis relative to control; format: functional
# [16] = molecular target: Protein deacetylase HDAC6 (Homo sapiens, UniProt Q9UBN7); experiment: Inhibition of recombinant full length N-terminal GST-tagged human HDAC6 expressed in baculovirus expression system using fluorogenic substrate by fluorescence assay; method in brief: as §1
# MCF7 = experiment: Antiproliferative activity against human MCF7 cells assessed as reduction in cell viability after 72 hrs by MTS-PMS assay; conditions: MCF7, 72 h
# HCT-116 = experiment: Antiproliferative activity against human HCT116 cells assessed as reduction in cell viability after 72 hrs by MTS-PMS assay; format: functional; method in brief: as §3
# [17] = molecular target: T3, DNMT3B-DNMT3L complex (Homo sapiens); experiment: Inhibition of DNMT3B/3L (unknown origin) at 10 uM; format: protein-complex assay
# [18] = molecular target: T1, DNMT3A2/3L complex (Homo sapiens); experiment: Inhibition of DNMT3A/3L (unknown origin) at 10 uM; format: protein-complex assay
# [19] = molecular target: NAD-dependent protein deacetylase sirtuin-3, mitochondrial (Homo sapiens) (UniProt Q9NTG7); experiment: Inhibition of SIRT3 (unknown origin) at 10 uM
# Histone deacetylase 2 [20] = molecular target: T2, Histone deacetylase 2; experiment: Inhibition of recombinant full length C-terminal His-tagged human HDAC2 expressed in baculovirus expression system using fluorogenic substrate by fluorescence assay
# HuT78 = experiment: Antiproliferative activity against human HUT78 cells assessed as reduction in cell viability after 70 hrs by Quanti-blue assay; format: functional
# Method in brief: (§4)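 Quanti-Blue viability kit. HuT-78 and Molt-4 cells were grown in RPMI-1640 and seeded at 10^5 cells/mL. Compounds were screened at 50 μM for 70 h, with detection reagent present for the final 2 h. Fluorescence was read at ex 530/em 590 nm. IC50 from dose-response came from linear regression. Three independent runs.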
# MOLT-4 = experiment: Antiproliferative activity against human MOLT4 cells assessed as reduction in cell viability after 70 hrs by Quanti-blue assay; format: functional; method in brief: as §4
# T2 sequence (Q92769 whole entry): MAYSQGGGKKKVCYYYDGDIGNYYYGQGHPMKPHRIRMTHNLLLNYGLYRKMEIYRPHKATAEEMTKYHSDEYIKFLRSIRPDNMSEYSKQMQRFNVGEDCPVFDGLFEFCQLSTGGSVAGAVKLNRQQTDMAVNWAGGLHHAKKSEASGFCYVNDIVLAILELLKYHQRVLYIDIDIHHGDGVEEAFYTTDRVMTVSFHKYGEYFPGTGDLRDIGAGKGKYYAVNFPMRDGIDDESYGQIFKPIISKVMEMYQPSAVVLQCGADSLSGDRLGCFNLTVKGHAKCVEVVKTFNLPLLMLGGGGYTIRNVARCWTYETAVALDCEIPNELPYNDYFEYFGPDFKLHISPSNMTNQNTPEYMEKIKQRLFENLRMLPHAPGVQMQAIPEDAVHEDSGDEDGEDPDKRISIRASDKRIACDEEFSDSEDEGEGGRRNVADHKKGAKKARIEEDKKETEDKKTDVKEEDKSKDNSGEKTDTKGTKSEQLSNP
# Sequence of NAD-dependent protein deacetylase sirtuin-3, mitochondrial (Homo sapiens) (Q9NTG7 whole entry): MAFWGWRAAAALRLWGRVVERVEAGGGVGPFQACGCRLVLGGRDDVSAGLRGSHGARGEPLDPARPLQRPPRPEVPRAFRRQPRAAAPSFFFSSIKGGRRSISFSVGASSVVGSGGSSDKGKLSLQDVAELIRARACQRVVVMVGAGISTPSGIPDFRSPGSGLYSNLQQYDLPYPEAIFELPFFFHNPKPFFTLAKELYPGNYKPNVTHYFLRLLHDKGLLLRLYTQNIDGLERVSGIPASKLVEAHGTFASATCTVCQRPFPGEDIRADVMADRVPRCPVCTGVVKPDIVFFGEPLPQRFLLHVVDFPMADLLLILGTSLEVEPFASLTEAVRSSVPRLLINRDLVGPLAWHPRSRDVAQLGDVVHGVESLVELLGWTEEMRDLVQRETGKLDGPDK
# T3 sequence (Q9UJW3 whole entry, looked up, other chains not shown): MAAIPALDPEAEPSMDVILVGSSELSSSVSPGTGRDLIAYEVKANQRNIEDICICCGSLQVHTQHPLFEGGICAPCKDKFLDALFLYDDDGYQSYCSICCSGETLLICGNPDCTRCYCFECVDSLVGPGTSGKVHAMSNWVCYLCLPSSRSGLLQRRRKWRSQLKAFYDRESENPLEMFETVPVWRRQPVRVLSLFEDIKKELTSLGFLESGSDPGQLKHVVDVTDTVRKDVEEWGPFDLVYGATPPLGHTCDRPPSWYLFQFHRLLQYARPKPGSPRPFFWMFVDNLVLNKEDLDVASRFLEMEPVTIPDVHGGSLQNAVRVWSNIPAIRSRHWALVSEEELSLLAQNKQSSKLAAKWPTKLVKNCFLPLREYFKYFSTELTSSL
# T1 sequence (Q9UJW3 whole entry, looked up): as the sequence (Q9UJW3 whole entry, looked up, other chains not shown) above
# T1 sequence (Q9Y6K1 whole entry, looked up): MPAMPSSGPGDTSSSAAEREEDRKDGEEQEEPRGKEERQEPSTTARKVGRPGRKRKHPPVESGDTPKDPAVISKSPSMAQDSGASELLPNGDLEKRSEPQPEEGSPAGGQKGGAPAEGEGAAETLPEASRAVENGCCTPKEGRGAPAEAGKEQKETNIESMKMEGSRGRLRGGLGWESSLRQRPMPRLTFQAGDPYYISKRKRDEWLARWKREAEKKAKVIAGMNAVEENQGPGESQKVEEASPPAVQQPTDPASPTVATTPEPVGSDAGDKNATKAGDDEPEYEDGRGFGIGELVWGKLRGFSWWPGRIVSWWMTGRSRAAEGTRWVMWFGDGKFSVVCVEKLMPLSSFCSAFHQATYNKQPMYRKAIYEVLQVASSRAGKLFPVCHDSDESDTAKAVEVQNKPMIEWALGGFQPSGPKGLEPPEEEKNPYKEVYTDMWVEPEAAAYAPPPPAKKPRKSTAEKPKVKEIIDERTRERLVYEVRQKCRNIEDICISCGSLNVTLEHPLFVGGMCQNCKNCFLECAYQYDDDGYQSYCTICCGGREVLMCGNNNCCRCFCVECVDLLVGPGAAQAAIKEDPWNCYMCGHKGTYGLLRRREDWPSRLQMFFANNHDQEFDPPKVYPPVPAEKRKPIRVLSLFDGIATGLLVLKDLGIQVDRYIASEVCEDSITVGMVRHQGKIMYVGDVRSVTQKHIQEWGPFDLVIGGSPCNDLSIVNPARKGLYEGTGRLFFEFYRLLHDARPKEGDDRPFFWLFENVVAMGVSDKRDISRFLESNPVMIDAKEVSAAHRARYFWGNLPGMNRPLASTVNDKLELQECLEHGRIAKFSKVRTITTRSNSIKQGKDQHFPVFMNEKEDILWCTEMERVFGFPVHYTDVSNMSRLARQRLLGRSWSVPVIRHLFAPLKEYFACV
# Sequence of NAD-dependent protein deacetylase sirtuin-2 (Homo sapiens) (Q8IXJ6 whole entry): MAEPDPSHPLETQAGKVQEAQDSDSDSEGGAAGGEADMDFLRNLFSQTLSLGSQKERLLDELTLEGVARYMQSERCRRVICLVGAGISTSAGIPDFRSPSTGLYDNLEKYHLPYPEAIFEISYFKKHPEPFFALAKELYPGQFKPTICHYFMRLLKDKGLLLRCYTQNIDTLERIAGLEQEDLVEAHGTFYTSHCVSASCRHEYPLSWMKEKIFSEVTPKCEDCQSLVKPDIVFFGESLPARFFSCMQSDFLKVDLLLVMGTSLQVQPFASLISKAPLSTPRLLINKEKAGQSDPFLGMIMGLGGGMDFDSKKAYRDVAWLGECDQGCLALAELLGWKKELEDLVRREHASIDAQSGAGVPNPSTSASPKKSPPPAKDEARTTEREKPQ
# Sequence of NAD-dependent protein deacetylase sirtuin-1 (Homo sapiens) (Q96EB6 whole entry, the tested form may be a part): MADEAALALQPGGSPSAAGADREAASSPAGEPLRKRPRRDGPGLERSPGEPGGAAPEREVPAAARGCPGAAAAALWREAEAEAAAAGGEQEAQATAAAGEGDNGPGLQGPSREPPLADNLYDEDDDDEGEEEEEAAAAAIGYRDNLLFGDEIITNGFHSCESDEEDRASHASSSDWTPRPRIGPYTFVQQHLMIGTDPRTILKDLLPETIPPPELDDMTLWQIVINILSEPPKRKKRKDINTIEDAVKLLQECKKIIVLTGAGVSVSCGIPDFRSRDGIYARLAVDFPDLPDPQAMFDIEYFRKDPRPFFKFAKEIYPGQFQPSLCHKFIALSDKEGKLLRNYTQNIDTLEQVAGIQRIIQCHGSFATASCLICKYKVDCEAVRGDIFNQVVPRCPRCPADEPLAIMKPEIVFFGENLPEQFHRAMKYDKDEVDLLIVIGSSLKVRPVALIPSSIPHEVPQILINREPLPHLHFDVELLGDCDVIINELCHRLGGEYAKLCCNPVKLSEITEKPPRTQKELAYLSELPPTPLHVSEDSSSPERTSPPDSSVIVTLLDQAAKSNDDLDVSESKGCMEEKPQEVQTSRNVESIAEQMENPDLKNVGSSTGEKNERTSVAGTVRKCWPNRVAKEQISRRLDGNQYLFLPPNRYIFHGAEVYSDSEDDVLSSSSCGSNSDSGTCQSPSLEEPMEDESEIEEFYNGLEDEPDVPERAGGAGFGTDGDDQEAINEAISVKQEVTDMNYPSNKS
# Sequence of DNA (cytosine-5)-methyltransferase 1 (Homo sapiens) (P26358 whole entry, the tested form may be a part): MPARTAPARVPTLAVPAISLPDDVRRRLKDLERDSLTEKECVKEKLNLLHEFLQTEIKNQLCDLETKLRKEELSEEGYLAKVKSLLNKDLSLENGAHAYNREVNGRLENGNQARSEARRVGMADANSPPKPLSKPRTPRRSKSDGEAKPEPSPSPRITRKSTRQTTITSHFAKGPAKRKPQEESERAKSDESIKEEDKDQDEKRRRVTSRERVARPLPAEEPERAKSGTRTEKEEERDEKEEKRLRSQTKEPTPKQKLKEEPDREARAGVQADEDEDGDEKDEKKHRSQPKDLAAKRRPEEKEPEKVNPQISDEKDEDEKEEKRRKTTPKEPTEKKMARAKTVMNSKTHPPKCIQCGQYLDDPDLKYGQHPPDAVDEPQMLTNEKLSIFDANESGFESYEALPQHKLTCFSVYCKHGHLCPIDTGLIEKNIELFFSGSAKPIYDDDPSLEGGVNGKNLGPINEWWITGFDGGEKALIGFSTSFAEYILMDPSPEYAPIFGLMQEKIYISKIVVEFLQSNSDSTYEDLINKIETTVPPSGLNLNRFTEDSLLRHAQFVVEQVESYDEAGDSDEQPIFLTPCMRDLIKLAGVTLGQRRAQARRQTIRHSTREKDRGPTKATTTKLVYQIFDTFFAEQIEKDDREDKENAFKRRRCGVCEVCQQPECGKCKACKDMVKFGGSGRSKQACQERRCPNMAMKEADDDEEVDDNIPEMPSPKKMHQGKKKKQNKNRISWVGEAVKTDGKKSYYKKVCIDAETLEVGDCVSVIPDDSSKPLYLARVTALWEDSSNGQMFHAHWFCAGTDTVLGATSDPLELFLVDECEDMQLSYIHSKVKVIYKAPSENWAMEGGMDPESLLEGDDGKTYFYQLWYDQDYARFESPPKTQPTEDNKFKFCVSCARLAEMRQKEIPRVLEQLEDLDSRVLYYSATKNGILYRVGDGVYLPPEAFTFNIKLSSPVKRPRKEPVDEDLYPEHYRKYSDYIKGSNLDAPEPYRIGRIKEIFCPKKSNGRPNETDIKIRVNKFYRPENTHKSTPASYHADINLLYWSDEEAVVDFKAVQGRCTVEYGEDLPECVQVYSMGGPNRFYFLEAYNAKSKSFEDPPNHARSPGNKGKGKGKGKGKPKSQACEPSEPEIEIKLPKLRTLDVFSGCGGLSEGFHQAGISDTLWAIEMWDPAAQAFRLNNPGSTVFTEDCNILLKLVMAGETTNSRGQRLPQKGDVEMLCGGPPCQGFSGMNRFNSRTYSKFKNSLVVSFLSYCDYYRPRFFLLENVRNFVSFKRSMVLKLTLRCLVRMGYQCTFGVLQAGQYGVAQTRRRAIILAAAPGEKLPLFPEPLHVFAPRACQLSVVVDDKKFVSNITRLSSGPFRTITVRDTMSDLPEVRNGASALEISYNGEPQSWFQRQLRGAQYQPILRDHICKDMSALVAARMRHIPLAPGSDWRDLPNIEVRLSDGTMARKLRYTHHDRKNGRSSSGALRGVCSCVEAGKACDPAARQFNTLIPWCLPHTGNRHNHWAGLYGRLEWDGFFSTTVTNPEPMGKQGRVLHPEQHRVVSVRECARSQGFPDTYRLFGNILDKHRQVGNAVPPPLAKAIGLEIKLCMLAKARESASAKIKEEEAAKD
smiles,measurement,setting,value
CCOC(=O)NCCCC(=O)NCCc1ccccc1,inhibition,[1],inactive
same,inhibition,[2],inactive
same,IC50,[3],5 to 10 µM
same,IC50,Histone deacetylase 5,5 to 10 µM
same,inhibition,[4],inactive
same,inhibition,[5],inactive
same,inhibition,[6],inactive
same,IC50,Histone deacetylase 2 [7],> 1 µM
same,inhibition,[8],inactive
same,GI50 at 70 h,[9],> 50 µM
same,GI50,MDA-MB-231,> 50 µM
same,IC50,Histone deacetylase 8,5 to 10 µM
same,IC50,Histone deacetylase 7,5 to 10 µM
same,IC50,Histone deacetylase 11,5 to 10 µM
same,inhibition,[10],inactive
same,inhibition,[11],inactive
same,inhibition,[12],inactive
same,IC50,Histone deacetylase 1,5 to 10 µM
same,IC50,Histone deacetylase 4,5 to 10 µM
same,IC50,[13],5 to 10 µM
same,inhibition,[14],inactive
same,IC50,Histone deacetylase 9,5 to 10 µM
same,Activity,[15],77%
same,IC50,[16],5 to 10 µM
same,GI50,MCF7,> 50 µM
same,GI50,HCT-116,> 50 µM and 17.2 µM
same,inhibition,[17],inactive
same,inhibition,[18],inactive
same,inhibition,[19],inactive
same,IC50,Histone deacetylase 2 [20],5 to 10 µM
same,GI50,HuT78,36 µM
same,GI50,"HuT78; Homo sapiens, HuT78, 70 h",> 50 µM
same,GI50,MOLT-4,> 50 µM and 7.8 µM
